Measurements from ChEMBL document CHEMBL2331520, “Synthesis, surface tension properties and antibacterial activities of amphiphilic D-galactopyranose derivatives” (Eur J Med Chem, 2013).
In brackets after ≈: the same amount, converted by molar mass.

What was measured:
[1] = tested on: Staphylococcus aureus; experiment: Antibacterial activity against Staphylococcus aureus subsp aureus CIP 53.154 assessed as growth inhibition at 30 degC after 24 hrs by liquid broth dilution method; assay type: functional; details: CIP 53.154, 24 h
Procedure, shortened: (§1)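 Strains kept at -80 °C in LB broth with 20% glycerol and grown from 1% (v/v) stock in nutritive broth (yeast extract 1 g/L, meat extract 2 g/L, peptone 5 g/L, NaCl 5 g/L) at 30 °C. Overnight culture adjusted to 0.5 McFarland (~1.5 × 10⁸ cfu/mL). Compound stock 1 g/L in DMSO, serially diluted in broth 1:2 to 1:512, mixed 1:1 with inoculum. Incubation 24 h, 150 rpm, 30 °C. OD600 read; MIC = lowest concentration with no OD increase in all replicates versus negative control.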

[2] = tested on: Mycolicibacterium smegmatis; experiment: Antibacterial activity against Mycobacterium smegmatis CIP 73.26 assessed as growth inhibition at 37 degC after 24 hrs by liquid broth dilution method; assay type: functional; details: CIP 73.26, 24 h
Procedure, shortened: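 Inoculum at 0.5 McFarland (~1.5 × 10⁸ cfu/mL). DMSO stock (1 g/L) serially diluted in the same medium 1:2 to 1:512. Shaken 24 h at 150 rpm, 37 °C. MIC = lowest concentration with no OD600 rise in any replicate versus negative control.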

[3] = tested on: Micrococcus luteus; experiment: Antibacterial activity against Micrococcus luteus CIP 53.45 assessed as growth inhibition at 30 degC after 24 hrs by liquid broth dilution method; assay type: functional; details: CIP 53.45, 24 h; procedure, shortened: as §1
[4] = tested on: Geobacillus stearothermophilus; experiment: Antibacterial activity against Bacillus stearothermophilus ATTC 12980 assessed as growth inhibition at 30 degC after 24 hrs by liquid broth dilution method; assay type: functional; details: ATTC 12980, 24 h; procedure, shortened: as §1
[5] = tested on: Sinorhizobium meliloti; experiment: Antibacterial activity against Sinorhizobium meliloti Rm1021 assessed as growth inhibition at 30 degC after 24 hrs by liquid broth dilution method; assay type: functional; details: Rm1021, 24 h; procedure, shortened: as §1
[6] = tested on: Pseudomonas aeruginosa; experiment: Antibacterial activity against Pseudomonas aeruginosa CIP A22 assessed as growth inhibition at 30 degC after 24 hrs by liquid broth dilution method; assay type: functional; details: CIP A22, 24 h; procedure, shortened: as §1
[7] = tested on: Escherichia coli; experiment: Antibacterial activity against Escherichia coli ATCC 10536 assessed as growth inhibition at 30 degC after 24 hrs by liquid broth dilution method; assay type: functional; details: ATCC 10536, 24 h; procedure, shortened: as §1
[8] = tested on: Dickeya chrysanthemi; experiment: Antibacterial activity against Erwinia chrysanthemi EC3937 assessed as growth inhibition at 30 degC after 24 hrs by liquid broth dilution method; assay type: functional; details: EC3937, 24 h; procedure, shortened: as §1
[9] = tested on: Enterobacter cloacae; experiment: Antibacterial activity against Enterobacter cloacae ATCC 13047 assessed as growth inhibition at 30 degC after 24 hrs by liquid broth dilution method; assay type: functional; details: ATCC 13047, 24 h; procedure, shortened: as §1
[10] = tested on: Citrobacter freundii; experiment: Antibacterial activity against Citrobacter freundii ATCC 6750 assessed as growth inhibition at 30 degC after 24 hrs by liquid broth dilution method; assay type: functional; details: ATCC 6750, 24 h; procedure, shortened: as §1
[11] = Critical micelle concentration of the compound by wilhelmy method; assay type: physicochemical
Procedure, shortened: (§2)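 Wilhelmy plate method at 293 K. Concentrated solution added stepwise from a syringe into ultrapure water, stirred gently 30 s after each addition, then equilibrium surface tension read. Each value is the mean of at least three measurements (SD within ±1.5% of mean). Transducer precision 0.1 mN/m; platinum plate flame-cleaned. Surface tension plotted against molar concentration to give CMC and γCMC.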

[12] = Gamma critical micelle concentration of the compound by wilhelmy method; assay type: physicochemical; procedure, shortened: as §2

Row | Compound | MIC [1] [µg/mL] | MIC [2] [µg/mL] | MIC [3] [µg/mL] | MIC [4] [µg/mL] | MIC [5] [µg/mL] | MIC [6] [µg/mL] | MIC [7] [µg/mL] | MIC [8] [µg/mL] | MIC [9] [µg/mL] | MIC [10] [µg/mL] | CMC [11] | gammaCMC [12]
1 | CCCCCCCCOC[C@H]1O[C@@H]2OC(C)(C)O[C@@H]2[C@H]2OC(C)(C)O[C@H]21 | ≥ 250 | ≥ 250 | ≥ 250 | ≥ 250 | ≥ 250 | ≥ 250 | ≥ 250 | ≥ 250 | ≥ 250 | ≥ 250 |  | 
2 | CCCCCCCCCCCCOC[C@H]1O[C@@H]2OC(C)(C)O[C@@H]2[C@H]2OC(C)(C)O[C@H]21 | ≥ 250 | ≥ 250 | ≥ 250 | ≥ 250 | ≥ 250 | ≥ 250 | ≥ 250 | ≥ 250 | ≥ 250 | ≥ 250 |  | 
3 | CCCCCCCCOC[C@H]1O[C@H](O)[C@H](O)[C@@H](O)[C@H]1O | ≥ 250 | ≥ 250 | ≥ 250 | ≥ 250 | ≥ 250 | ≥ 250 | ≥ 250 | ≥ 250 | ≥ 250 | ≥ 250 | 12 mmol/L | 28 mN/meter
4 | CCCCCCCCCCCCOC[C@H]1O[C@H](O)[C@H](O)[C@@H](O)[C@H]1O | ≥ 250 | ≥ 250 | ≥ 250 | ≥ 250 | ≥ 250 | ≥ 250 | ≥ 250 | ≥ 250 | ≥ 250 | ≥ 250 | Not Active | Not Active
5 | CCCCCCCCOCC#CCOC[C@H]1O[C@H](O)[C@H](O)[C@@H](O)[C@H]1O | 125 (≈ 347 µM) | 62.5 (≈ 173 µM) | 62.5 (≈ 173 µM) | 62.5 (≈ 173 µM) | 62.5 (≈ 173 µM) | 125 (≈ 347 µM) | 62.5 (≈ 173 µM) | 62.5 (≈ 173 µM) | 62.5 (≈ 173 µM) | 125 (≈ 347 µM) | 0.06 mmol/L | 30 mN/meter
6 | CCCCCCCCOc1ccc(OC[C@H]2O[C@H](O)[C@H](O)[C@@H](O)[C@H]2O)cc1 | 125 (≈ 325 µM) | 62.5 (≈ 163 µM) | 62.5 (≈ 163 µM) | 62.5 (≈ 163 µM) | 62.5 (≈ 163 µM) | 125 (≈ 325 µM) | 62.5 (≈ 163 µM) | 62.5 (≈ 163 µM) | 62.5 (≈ 163 µM) | 125 (≈ 325 µM) | Not Active | Not Active
7 | CCCCCCCCCCCCOCCCCOC[C@H]1O[C@H](O)[C@H](O)[C@@H](O)[C@H]1O | 125 (≈ 297 µM) | 62.5 (≈ 149 µM) | 15.6 (≈ 37.1 µM) | 31.2 (≈ 74.3 µM) | 62.5 (≈ 149 µM) | 62.5 (≈ 149 µM) | 62.5 (≈ 149 µM) | 62.5 (≈ 149 µM) | 62.5 (≈ 149 µM) | 62.5 (≈ 149 µM) | 0.023 mmol/L | 48 mN/meter
8 | CCCCCCCCCCCCOc1ccc(OC[C@H]2O[C@H](O)[C@H](O)[C@@H](O)[C@H]2O)cc1 | 125 (≈ 284 µM) | 62.5 (≈ 142 µM) | 62.5 (≈ 142 µM) | 62.5 (≈ 142 µM) | 62.5 (≈ 142 µM) | 62.5 (≈ 142 µM) | 62.5 (≈ 142 µM) | 62.5 (≈ 142 µM) | 62.5 (≈ 142 µM) | 125 (≈ 284 µM) | 3.1 mmol/L | 54 mN/meter

Further lines, results first:

Row | MIC [1] [µg/mL] | MIC [2] [µg/mL] | MIC [3] [µg/mL] | MIC [4] [µg/mL] | MIC [5] [µg/mL] | MIC [6] [µg/mL] | MIC [7] [µg/mL] | MIC [8] [µg/mL] | MIC [9] [µg/mL] | MIC [10] [µg/mL] | CMC [11] | gammaCMC [12] | Compound
9 | 125 (≈ 281 µM) | 62.5 (≈ 141 µM) | 62.5 (≈ 141 µM) | 62.5 (≈ 141 µM) | 62.5 (≈ 141 µM) | 62.5 (≈ 141 µM) | 62.5 (≈ 141 µM) | 62.5 (≈ 141 µM) | 62.5 (≈ 141 µM) | 62.5 (≈ 141 µM) |  |  | CCCCCCCCOCCCCOC[C@H]1O[C@@H]2OC(C)(C)O[C@@H]2[C@H]2OC(C)(C)O[C@H]21
10 | 125 (≈ 284 µM) | 62.5 (≈ 142 µM) | 62.5 (≈ 142 µM) | 62.5 (≈ 142 µM) | 62.5 (≈ 142 µM) | 62.5 (≈ 142 µM) | 62.5 (≈ 142 µM) | 62.5 (≈ 142 µM) | 62.5 (≈ 142 µM) | 62.5 (≈ 142 µM) |  |  | CCCCCCCCOCC#CCOC[C@H]1O[C@@H]2OC(C)(C)O[C@@H]2[C@H]2OC(C)(C)O[C@H]21
11 | 125 (≈ 269 µM) | 62.5 (≈ 135 µM) | 62.5 (≈ 135 µM) | 62.5 (≈ 135 µM) | 62.5 (≈ 135 µM) | 125 (≈ 269 µM) | 62.5 (≈ 135 µM) | 62.5 (≈ 135 µM) | 62.5 (≈ 135 µM) | 125 (≈ 269 µM) |  |  | CCCCCCCCOc1ccc(OC[C@H]2O[C@@H]3OC(C)(C)O[C@@H]3[C@H]3OC(C)(C)O[C@H]32)cc1
12 | 125 (≈ 250 µM) | 31.2 (≈ 62.4 µM) | 15.6 (≈ 31.2 µM) | 31.2 (≈ 62.4 µM) | 62.5 (≈ 125 µM) | 62.5 (≈ 125 µM) | 62.5 (≈ 125 µM) | 62.5 (≈ 125 µM) | 62.5 (≈ 125 µM) | 62.5 (≈ 125 µM) |  |  | CCCCCCCCCCCCOCCCCOC[C@H]1O[C@@H]2OC(C)(C)O[C@@H]2[C@H]2OC(C)(C)O[C@H]21
13 | 125 (≈ 252 µM) | 62.5 (≈ 126 µM) |  | 15.6 (≈ 31.4 µM) | 62.5 (≈ 126 µM) | 62.5 (≈ 126 µM) | 62.5 (≈ 126 µM) | 62.5 (≈ 126 µM) | 62.5 (≈ 126 µM) | 62.5 (≈ 126 µM) |  |  | CCCCCCCCCCCCOCC#CCOC[C@H]1O[C@@H]2OC(C)(C)O[C@@H]2[C@H]2OC(C)(C)O[C@H]21
14 | 125 (≈ 240 µM) | 62.5 (≈ 120 µM) | 31.2 (≈ 60 µM) | 62.5 (≈ 120 µM) | 62.5 (≈ 120 µM) | 125 (≈ 240 µM) | 62.5 (≈ 120 µM) | 62.5 (≈ 120 µM) | 62.5 (≈ 120 µM) | 62.5 (≈ 120 µM) |  |  | CCCCCCCCCCCCOc1ccc(OC[C@H]2O[C@@H]3OC(C)(C)O[C@@H]3[C@H]3OC(C)(C)O[C@H]32)cc1
15 | 125 (≈ 343 µM) | 62.5 (≈ 171 µM) | 62.5 (≈ 171 µM) | 62.5 (≈ 171 µM) | 62.5 (≈ 171 µM) | 62.5 (≈ 171 µM) | 62.5 (≈ 171 µM) | 62.5 (≈ 171 µM) | 62.5 (≈ 171 µM) | 125 (≈ 343 µM) | 0.3 mmol/L | 30 mN/meter | CCCCCCCCOCCCCOC[C@H]1O[C@H](O)[C@H](O)[C@@H](O)[C@H]1O
16 | 62.5 (≈ 150 µM) | 62.5 (≈ 150 µM) | 3.91 (≈ 9.39 µM) | 7.81 (≈ 18.7 µM) | 31.2 (≈ 75 µM) | 62.5 (≈ 150 µM) | 62.5 (≈ 150 µM) | 62.5 (≈ 150 µM) | 62.5 (≈ 150 µM) | 62.5 (≈ 150 µM) | 0.032 mmol/L | 35 mN/meter | CCCCCCCCCCCCOCC#CCOC[C@H]1O[C@H](O)[C@H](O)[C@@H](O)[C@H]1O
17 | < 0.98 | 1.95 (≈ 6.03 µM) | < 0.98 | 3.9 (≈ 12.1 µM) | < 0.98 | 1.95 (≈ 6.03 µM) | < 0.98 | 0.98 (≈ 3.03 µM) | < 0.98 | 7.8 (≈ 24.1 µM) |  |  | O=C(N[C@H](CO)[C@H](O)c1ccc([N+](=O)[O-])cc1)C(Cl)Cl [CHLORAMPHENICOL]
